From article PMC4090938 (Molecular cell, 2014) come the findings set out here.

Test [1] has as its system Erk-MAP kinase in Grb2-/- mESCs. In words: Erk-MAP kinase activation. It counts as cell-based, mouse. To be noted: SU5402 10 μM. Put shortly:
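Grb2-/- mouse ES cells (line described previously) were transfected with Lipofectamine LTX. Constructs were WT or chimeric Grb2 in pCAGGS, driven by a β-actin promoter. Cells were selected with puromycin for 48 h before analysis.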

The next test concerns Grb2-/- mESCs. In words: mESC priming. To be noted: Grb2-/- mESCs expressing the construct; Nanog/Dnmt3b expression signature. It counts as cell-based, mouse. Put shortly:
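Grb2-/- mESCs were transfected (Lipofectamine LTX) with WT or chimeric Grb2 in pCAGGS under a β-actin promoter, then puromycin-selected for 48 h before analysis. Dnmt3b levels were quantified as mean ± standard deviation (n=3). Regular colonies were also immunostained for Nanog and Dnmt3b.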

The target of another test is T1, Ptpn11 (Mus musculus, UniProt P35235).
T1 sequence (P35235 1-593): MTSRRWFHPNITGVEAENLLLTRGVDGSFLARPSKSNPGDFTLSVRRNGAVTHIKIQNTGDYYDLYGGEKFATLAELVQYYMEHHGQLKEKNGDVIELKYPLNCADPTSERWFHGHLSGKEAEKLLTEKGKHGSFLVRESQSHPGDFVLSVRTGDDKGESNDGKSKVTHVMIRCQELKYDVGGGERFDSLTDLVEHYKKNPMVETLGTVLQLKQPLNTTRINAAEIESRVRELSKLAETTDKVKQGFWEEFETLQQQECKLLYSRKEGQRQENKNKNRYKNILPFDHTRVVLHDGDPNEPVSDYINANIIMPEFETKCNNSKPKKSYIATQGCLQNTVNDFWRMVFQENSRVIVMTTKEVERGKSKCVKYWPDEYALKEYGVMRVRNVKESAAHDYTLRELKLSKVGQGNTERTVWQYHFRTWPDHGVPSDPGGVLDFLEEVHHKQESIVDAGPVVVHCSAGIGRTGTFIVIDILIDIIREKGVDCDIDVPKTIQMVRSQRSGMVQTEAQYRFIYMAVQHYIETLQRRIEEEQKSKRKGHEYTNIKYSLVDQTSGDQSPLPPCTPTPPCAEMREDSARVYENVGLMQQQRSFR
Put plainly: FLAG IP of FLAG-tagged Grb2 constructs compared with Ptpn11 level in cell lysate. Format: cell-based. To be noted: Ptpn11 in FLAG IP versus cell lysate, mESCs; data not shown.

As to `Cc1c[nH]c(/C=C2\C(=O)Nc3ccccc32)c1CCC(=O)O` [SU5402], the “effect on activation of Erk-MAP kinase by chGrb2(Ptpn11_pY580) or WT Grb2” value in test [1] was “blocked”.

On to “WT Grb2: vector-derived FLAG-tagged wild-type Grb2 adaptor protein”, for which the “restoration of mESC priming” value in the test with Grb2-/- mESCs was “reestablished”. For the same compound, in the test with Ptpn11, the “Ptpn11 in the cell engaged” value is recorded as “approximately 20%”.
